From paper PMC8415080 (Pharmacology Research & Perspectives, 2021)

Legend:
[1] = system: H460 cells; assay: Mitochondria respiration profiling; assay type: cell-based, human
Method in brief: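 On the XF96, basal OCR was followed by injection of test compound doses (10X), then oligomycin (1 µg/ml), FCCP, and rotenone plus antimycin A (1 µM each). Cycles were 4 min mix, 3 min measure; control injections were medium. OCR expressed as fold of vehicle.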

[2] = system: patients; settings: no reference given; cited from earlier work
[3] = system: H460 cells; assay: Proliferation assay; assay type: cell-based, human
[4] = system: ferret; assay: Ferret model of emesis; assay type: in vivo; settings: increasing doses; for induction of emesis (retches and vomits): 2 h test
[5] = system: H460 cells; assay: Apoptosis assay; assay type: cell-based, human
[6] = system: H460 cells; assay: Total and mitochondrial ATP content; assay type: cell-based, human
Method in brief: (§1)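 Cells (8000/well) were incubated 18 h at 37℃ (5% CO2). Test compound was added at half‐log doses, final 10 nM–10 µM, to paired plates for 1 h, with or without 100 µM iodoacetate. ATP was read by CellTiter‐Glo luminescence: mitochondrial ATP with iodoacetate, global ATP without. Mean ± SD.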

[7] = system: KARPAS 422 cells; assay: Glucose and lactate levels; assay type: cell-based, human
[8] = molecular target: OAT1 (Homo sapiens, UniProt Q4U2R8); assay: In vitro transporter inhibition; assay type: in vitro ADME
[9] = system: H460‐LKB1 cells; assay: mTOR/AMPK pathway signaling; assay type: cell-based, human; settings: H460‐LKB1, within minutes after exposure
[10] = molecular target: OATP1B3 (Homo sapiens, UniProt Q9NPD5); assay: In vitro transporter inhibition; assay type: in vitro ADME
[11] = Plasma pharmacokinetics after intravenous and oral administration; assay type: in vivo, C57BL/6J mice
Method in brief: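 Plasma pharmacokinetics in C57BL/6J mice: intravenous test compound at 3 mg/kg, and escalating oral doses of 10, 30 and 75 mg/kg.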

[12] = system: OxPhos‐Eµ‐Myc lymphoma; assay: B‐cell lymphoma in vivo study, OxPhos‐Eµ‐Myc; set-up: species or system C57BL/6 mice; settings: 30 mg/kg p.o. QD, OxPhos‐Eµ‐Myc‐bearing mice
Method in brief: (§2)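 Syngeneic female C57BL/6J Ola Hsd mice, 6 weeks old, received 1 × 10^5 viable Eμ‐Myc cells in PBS by tail vein. Oral dosing began 6 days later, when inguinal nodes became palpable: 30 mg/kg daily at 10 ml/kg in PEG200/Solutol HS15/water (30%/5%/65%), or vehicle alone; n = 10/group. Weight and node palpation every 2–3 days. Mice sacrificed at illness signs; node tumors and spleens weighed. Kaplan–Meier survival, log‐rank test.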

[13] = system: glycolytic‐Eµ‐Myc lymphoma; assay: B‐cell lymphoma in vivo study, glycolytic‐Eµ‐Myc; set-up: species or system C57BL/6 mice; settings: 30 mg/kg p.o. QD, glycolytic‐Eµ‐Myc‐bearing mice
Method in brief: as §2

[14] = system: mouse acute myeloid leukemia; settings: ref Luna Yolba, in revision; cited from earlier work
[15] = system: 198 kinases; assay: DiscoverX KiNativ in situ kinase selectivity panel on live Jurkat cells; assay type: cell-based; settings: 10 µM
[16] = system: H460‐luc2 orthotopic tumors; assay: Orthotopic H460 lung tumor model; assay type: in vivo, Balb/CJ‐Nude mice; settings: 30 mg/kg p.o. QD from D7
Method in brief: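 Male Balb/c Nude mice, 7 weeks old, were anaesthetised i.p. with Rompun (20 mg/kg) plus Imalgene (100 mg/kg). They were inoculated intrabronchially via an oral catheter with 25 µl of H460‐Luc2 cells at 20 million/ml in PBS. Mice were allocated by bioluminescence at D7 and dosed orally at 30 mg/kg daily for 15 days (3 mg/ml in PEG200/Solutol HS15/water 30%/5%/65%, 10 ml/kg) or vehicle; n = 9/group. Imaging at D7/D14/D21 used 12 min post i.p. D‐luciferin (2 mg). Tumors were measured at termination; t‐test.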

[17] = molecular target: CCK1R (Homo sapiens, UniProt P32238); assay: Cerep in vitro safety screen, competition with reference ligand binding; settings: 10 µM
Method in brief: (§3)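 Cerep in vitro safety screen: test compound at 10 µM assessed for competition with reference ligand binding across a panel of 300 receptors.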

[18] = molecular target: BCRP (Homo sapiens, UniProt Q9UNQ0); assay: In vitro transporter inhibition; assay type: in vitro ADME
[19] = system: KARPAS 422 cells; assay: Proliferation assay; assay type: cell-based; settings: Homo sapiens, KARPAS-422, read-out: IC50 proliferation
[20] = molecular target: MRP2 (Homo sapiens, UniProt Q92887); assay: In vitro transporter inhibition; assay type: in vitro ADME
[21] = system: Hep3B cells; assay: Mitochondrial ATP content; assay type: cell-based; settings: Homo sapiens, 1 h, read-out: IC50 mitochondrial ATP production
Method in brief: as §1

[22] = molecular target: P‐gp (Homo sapiens, UniProt P08183); assay: In vitro transporter inhibition; assay type: in vitro ADME; settings: expressed in MDCKII
[23] = system: H460‐LKB1 cells; assay: Apoptosis assay; assay type: cell-based, human; settings: H460‐LKB1, even at 10 µM
[24] = system: LL/2 cells; assay: Proliferation assay; assay type: cell-based; settings: Mus musculus, LL/2, read-out: apparent IC50 proliferation
[25] = molecular target: OCT1 (Homo sapiens, UniProt O15245); assay: In vitro transporter inhibition; assay type: in vitro ADME
[26] = system: H460‐LKB1 cells; assay: Total and mitochondrial ATP content; assay type: cell-based, human; settings: H460‐LKB1, whatever the dose
Method in brief: as §1

[27] = system: MDA‐MB231 cells; assay: Mitochondrial ATP content; assay type: cell-based; settings: Homo sapiens, MDA-MB-231, 1 h, read-out: IC50 mitochondrial ATP production
Method in brief: as §1

[28] = molecular target: CCK2R (Homo sapiens, UniProt P32239); assay: Cerep in vitro safety screen, competition with reference ligand binding; settings: 10 µM
Method in brief: as §3

[29] = system: OxPhos‐Eµ‐Myc and glycolytic‐Eµ‐Myc lymphoma cells; assay: In vitro cell death assay; assay type: cell-based, mouse; settings: 10 µM, 24 h, DAPI positive cells
Method in brief: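 Primary Eμ‐Myc cells were maintained in DMEM with 10% FBS, 2‐mercaptoethanol (50 µM), L‐asparagine (0.37 mM) and HEPES (10 mM, pH 7.4). Cells (2 × 10^5/well) were exposed to test compound or DMSO for 24 h, stained with DAPI (0.5 µg/ml) and analysed by flow cytometry. Cell death = % DAPI‐positive in treated cells ÷ % DAPI‐positive in control. Mean of 4 independent experiments, 5 clones per group.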

[30] = molecular target: MLK2 (Homo sapiens, UniProt Q02779); assay: DiscoverX KiNativ in situ kinase selectivity panel on live Jurkat cells; assay type: cell-based; settings: 10 µM
[31] = molecular target: A2AR (Homo sapiens, UniProt P29274); assay: Cerep in vitro safety screen, competition with reference ligand binding; settings: 10 µM
Method in brief: as §3

[32] = molecular target: OATP1B1 (Homo sapiens, UniProt Q9Y6L6); assay: In vitro transporter inhibition; assay type: in vitro ADME
[33] = system: U87 cells; assay: Mitochondrial ATP content; assay type: cell-based; settings: Homo sapiens, U-87 MG, 1 h, read-out: IC50 mitochondrial ATP production
Method in brief: as §1

[34] = molecular target: Complex I purified from bovine heart (Bos taurus, UniProt P03887+P17694+P42026); assay: MitoTox Complex I OxPhos Activity Assay; assay type: biochemical
Method in brief: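 MitoTox Complex I kit: Complex I purified from bovine heart and immunocaptured on the plate by specific antibodies. Activity followed as the decrease in absorbance at 340 nm from NADH oxidation.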

[35] = Tissue distribution after single oral administration; assay type: in vivo, C57BL/6J mice; settings: male, C57BL/6J, mouse, 30 mg/kg
[36] = system: H460 WT cells; assay: mTOR/AMPK pathway signaling; assay type: cell-based, human; settings: WT H460, over 60 min
[37] = system: mitochondria isolated from liver of OF1; assay type: biochemical; settings: 7.5 µM
Method in brief: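 Polarographic measurement of oxidation and phosphorylation rates in mitochondria isolated from liver of female OF1 mice, over a range of test compound doses.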

[38] = system: LL/2 cells; assay: Apoptosis assay; assay type: cell-based, mouse; settings: LL/2, even at 10 µM
[39] = system: patients; settings: 18 patients with advanced solid tumors; cited from earlier work

Chain of CCK2R (P32239 whole entry, species assumed): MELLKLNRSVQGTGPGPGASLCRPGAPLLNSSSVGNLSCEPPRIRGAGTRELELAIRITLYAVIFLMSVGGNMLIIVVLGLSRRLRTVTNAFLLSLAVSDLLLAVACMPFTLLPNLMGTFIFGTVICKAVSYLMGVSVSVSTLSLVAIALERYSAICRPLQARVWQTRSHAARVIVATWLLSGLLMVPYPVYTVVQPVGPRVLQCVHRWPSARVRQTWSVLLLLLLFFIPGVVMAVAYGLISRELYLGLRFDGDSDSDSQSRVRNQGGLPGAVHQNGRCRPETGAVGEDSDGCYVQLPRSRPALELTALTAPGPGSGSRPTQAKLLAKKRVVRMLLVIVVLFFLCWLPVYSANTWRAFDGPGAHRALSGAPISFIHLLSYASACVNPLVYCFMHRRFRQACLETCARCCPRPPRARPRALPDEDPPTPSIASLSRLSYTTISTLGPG
Chain of OATP1B1 (Q9Y6L6 whole entry): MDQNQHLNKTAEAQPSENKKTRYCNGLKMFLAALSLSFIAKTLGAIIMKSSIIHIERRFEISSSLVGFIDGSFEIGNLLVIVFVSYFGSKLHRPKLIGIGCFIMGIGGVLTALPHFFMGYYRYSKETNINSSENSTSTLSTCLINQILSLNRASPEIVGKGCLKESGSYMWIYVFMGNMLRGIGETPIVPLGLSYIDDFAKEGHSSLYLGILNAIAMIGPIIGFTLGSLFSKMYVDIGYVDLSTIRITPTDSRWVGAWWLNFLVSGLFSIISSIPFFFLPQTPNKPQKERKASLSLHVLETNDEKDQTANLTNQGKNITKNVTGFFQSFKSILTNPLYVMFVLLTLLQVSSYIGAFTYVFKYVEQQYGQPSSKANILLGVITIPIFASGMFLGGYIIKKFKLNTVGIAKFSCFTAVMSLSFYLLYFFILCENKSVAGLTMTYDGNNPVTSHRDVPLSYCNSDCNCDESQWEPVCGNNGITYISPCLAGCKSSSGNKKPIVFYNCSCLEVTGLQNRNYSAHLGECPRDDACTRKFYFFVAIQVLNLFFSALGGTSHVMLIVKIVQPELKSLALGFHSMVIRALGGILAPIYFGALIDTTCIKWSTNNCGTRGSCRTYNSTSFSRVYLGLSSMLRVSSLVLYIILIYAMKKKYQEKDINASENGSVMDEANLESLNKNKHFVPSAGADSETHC
Chain of OCT1 (O15245 whole entry): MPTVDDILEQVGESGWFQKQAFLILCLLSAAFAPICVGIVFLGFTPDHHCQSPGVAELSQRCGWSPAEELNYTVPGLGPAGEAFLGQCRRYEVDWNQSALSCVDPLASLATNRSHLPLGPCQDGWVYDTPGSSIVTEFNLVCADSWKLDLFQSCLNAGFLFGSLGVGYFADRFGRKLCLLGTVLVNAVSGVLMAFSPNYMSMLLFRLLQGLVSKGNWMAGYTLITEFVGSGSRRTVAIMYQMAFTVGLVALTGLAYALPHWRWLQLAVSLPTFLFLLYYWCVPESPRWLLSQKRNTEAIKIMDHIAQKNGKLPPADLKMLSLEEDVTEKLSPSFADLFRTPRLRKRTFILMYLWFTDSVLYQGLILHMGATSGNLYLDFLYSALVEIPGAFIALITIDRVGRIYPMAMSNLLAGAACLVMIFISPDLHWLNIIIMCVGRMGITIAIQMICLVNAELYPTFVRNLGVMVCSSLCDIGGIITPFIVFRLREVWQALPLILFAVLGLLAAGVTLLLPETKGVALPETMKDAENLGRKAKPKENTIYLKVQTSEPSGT
Chain of P‐gp (P08183 whole entry): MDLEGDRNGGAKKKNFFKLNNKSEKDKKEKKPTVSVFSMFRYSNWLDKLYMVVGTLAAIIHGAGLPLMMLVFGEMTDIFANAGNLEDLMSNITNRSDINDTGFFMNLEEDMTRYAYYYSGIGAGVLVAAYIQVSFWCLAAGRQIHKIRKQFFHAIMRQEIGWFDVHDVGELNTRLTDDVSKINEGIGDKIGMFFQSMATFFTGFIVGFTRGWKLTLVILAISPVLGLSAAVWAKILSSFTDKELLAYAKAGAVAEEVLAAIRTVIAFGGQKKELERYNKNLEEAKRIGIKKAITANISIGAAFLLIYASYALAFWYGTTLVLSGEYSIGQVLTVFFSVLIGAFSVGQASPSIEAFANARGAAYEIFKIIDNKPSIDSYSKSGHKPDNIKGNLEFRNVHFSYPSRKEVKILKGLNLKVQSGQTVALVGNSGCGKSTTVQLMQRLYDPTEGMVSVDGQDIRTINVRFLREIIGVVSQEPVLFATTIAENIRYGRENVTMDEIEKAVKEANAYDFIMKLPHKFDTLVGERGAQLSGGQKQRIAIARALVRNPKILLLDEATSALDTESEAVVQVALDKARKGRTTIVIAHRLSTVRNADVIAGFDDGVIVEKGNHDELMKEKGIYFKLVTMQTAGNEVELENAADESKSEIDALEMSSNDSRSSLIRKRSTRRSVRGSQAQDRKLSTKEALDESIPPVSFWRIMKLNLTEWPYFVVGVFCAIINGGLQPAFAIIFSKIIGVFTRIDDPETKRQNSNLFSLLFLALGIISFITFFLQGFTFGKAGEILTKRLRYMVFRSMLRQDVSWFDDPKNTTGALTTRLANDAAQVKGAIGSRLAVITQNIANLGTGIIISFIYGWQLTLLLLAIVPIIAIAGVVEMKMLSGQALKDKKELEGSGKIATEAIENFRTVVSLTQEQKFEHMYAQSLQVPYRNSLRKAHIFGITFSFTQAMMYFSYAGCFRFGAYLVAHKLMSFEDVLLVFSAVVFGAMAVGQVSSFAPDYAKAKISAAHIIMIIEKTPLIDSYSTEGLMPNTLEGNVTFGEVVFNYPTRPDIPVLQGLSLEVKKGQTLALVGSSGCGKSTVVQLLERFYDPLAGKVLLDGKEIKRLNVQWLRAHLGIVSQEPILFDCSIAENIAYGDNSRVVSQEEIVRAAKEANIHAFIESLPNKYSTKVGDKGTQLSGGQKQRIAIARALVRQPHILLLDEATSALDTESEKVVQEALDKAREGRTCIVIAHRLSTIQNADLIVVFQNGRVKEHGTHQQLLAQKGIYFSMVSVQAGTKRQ
Chain of OAT1 (Q4U2R8 whole entry, species assumed): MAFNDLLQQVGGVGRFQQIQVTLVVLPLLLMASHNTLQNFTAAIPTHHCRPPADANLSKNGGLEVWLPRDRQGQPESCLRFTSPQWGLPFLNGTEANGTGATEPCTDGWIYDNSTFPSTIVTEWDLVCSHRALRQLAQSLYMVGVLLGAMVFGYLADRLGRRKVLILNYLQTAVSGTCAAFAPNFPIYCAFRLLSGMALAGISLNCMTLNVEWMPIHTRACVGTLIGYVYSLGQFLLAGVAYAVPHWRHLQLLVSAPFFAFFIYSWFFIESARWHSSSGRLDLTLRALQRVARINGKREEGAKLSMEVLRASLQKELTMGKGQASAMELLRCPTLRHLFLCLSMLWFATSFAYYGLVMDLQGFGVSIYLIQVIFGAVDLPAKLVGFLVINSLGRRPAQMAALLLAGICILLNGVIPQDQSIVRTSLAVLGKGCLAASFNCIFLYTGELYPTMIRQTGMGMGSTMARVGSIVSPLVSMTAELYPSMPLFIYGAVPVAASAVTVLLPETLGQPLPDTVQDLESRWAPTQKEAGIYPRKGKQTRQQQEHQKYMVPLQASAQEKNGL
Chain of CCK1R (P32238 whole entry, species assumed): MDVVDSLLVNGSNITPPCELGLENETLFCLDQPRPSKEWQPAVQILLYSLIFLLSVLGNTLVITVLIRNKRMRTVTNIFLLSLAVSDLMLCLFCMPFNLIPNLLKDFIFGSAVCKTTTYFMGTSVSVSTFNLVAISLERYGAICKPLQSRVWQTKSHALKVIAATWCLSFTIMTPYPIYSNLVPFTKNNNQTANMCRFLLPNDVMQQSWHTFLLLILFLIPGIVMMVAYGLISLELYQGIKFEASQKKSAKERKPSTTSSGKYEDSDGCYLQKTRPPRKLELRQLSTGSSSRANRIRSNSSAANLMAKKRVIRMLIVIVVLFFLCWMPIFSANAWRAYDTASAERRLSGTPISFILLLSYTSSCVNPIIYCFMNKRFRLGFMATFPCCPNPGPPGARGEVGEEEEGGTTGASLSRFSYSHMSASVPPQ
Chain of Complex I purified from bovine heart (P17694 34-463): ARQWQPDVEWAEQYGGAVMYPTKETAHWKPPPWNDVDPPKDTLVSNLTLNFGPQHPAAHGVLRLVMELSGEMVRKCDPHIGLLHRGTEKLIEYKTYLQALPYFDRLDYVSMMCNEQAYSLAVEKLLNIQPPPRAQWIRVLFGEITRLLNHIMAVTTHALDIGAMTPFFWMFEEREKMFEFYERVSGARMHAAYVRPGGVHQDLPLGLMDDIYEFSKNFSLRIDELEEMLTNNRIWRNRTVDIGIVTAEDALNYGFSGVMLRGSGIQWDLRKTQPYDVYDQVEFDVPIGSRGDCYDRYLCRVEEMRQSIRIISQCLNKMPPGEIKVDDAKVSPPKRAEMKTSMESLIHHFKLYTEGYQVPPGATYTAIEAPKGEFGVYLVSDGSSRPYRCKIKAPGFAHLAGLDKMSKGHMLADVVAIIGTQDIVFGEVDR
Chain of Complex I purified from bovine heart (P42026 38-216): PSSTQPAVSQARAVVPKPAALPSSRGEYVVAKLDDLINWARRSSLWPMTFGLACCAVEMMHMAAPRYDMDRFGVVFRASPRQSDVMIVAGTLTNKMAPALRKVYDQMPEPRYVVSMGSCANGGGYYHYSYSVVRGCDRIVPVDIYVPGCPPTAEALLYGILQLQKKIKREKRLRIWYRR
Chain of Complex I purified from bovine heart (P03887 whole entry): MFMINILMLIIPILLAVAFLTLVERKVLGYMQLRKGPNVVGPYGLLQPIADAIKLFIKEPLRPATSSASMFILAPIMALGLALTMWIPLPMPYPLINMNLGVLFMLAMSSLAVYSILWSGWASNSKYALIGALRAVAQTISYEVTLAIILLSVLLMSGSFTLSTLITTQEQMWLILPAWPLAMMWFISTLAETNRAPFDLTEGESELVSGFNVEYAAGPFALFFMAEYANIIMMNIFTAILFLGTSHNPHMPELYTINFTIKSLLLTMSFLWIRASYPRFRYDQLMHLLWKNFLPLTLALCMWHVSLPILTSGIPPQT

For `Cc1cc(-c2nc(-c3ccc(OC(F)(F)F)cc3)no2)nn1Cc1ccnc(N2CCN(C3CC3)CC2)c1` [BAY87‐2243, reference compound], the “dose at which an effect on OCR is detected” value [1] is listed as “above 100 nM”, the “emesis in patients, clinical phase 1” value [2] is listed as “induction of emesis in patients” and the “dose at which proliferation is significantly inhibited” value ([3]; H460) is listed as “less than or equal to 1 nM”. The “what limited dose escalation” value [4] was “limited by toxicity”, the “induction of emesis (retches and vomits)” value [4] was “induced retches and vomits from half of the first patient Cmax” and the “dose at which apoptosis is significantly affected (printed: inhibited)” value ([5]; H460) was “less than or equal to 1 nM”. For the same compound, the “dose at which mitochondrial ATP production is significantly inhibited” value [6] was “less than or equal to 1 nM”.

For `COc1ccc(C(O)COc2ccc(-c3csc(-c4ccc(OCC(O)c5ccc(OC)c(OC)c5)cc4)n3)cc2)cc1OC` (stereo not shown) [EVT‐701, 1‐(3,4‐dimethoxyphenyl)‐2‐[4‐[2‐[4‐[2‐(3,4‐dimethoxyphenyl)‐2‐hydroxy‐ethoxy]phenyl]‐thiazol‐4‐yl]‐phenoxy]ethanol], the “glucose consumption and lactate release” value [7] was “increased glucose consumption and lactate release”, the IC50 [8] was > 30 µM and the “phosphorylation of 4E‐BP1 (Serine 65), Raptor and ACC downstream of AMPK” value [9] was “increased phosphorylation state”. For the same compound, the IC50 [10] was 2.4 ± 0.2 µM, the “F (bioavailability)” value ([11]; AUC of 10 mg/kg oral dose vs AUC of intravenous dose, 10 mg/kg) was 64% and the half-life ([11]; C57BL/6J, mouse, plasma, po, 10 mg/kg) was 4.1 h. For the same compound, the “dose‐proportionality” value ([11]; oral 10, 30 and 75 mg/kg) was “conserved from 10 to 75 mg/kg”, the “lymphomas harvested vs Vehicle” value [12] was “significantly smaller” and the overall survival [12] was “significant increase”. For the same compound, the “progression‐free survival” value ([12]; not shown) was “significant increase”, the overall survival [13] was “no effect” and the “weight of lymphomas vs Vehicle” value [13] was “similar”. For the same compound, the “progression‐free survival” value ([13]; data not shown) was “no effect”, the “rescue of inhibitory effect on respiration” value [14] was “rescued by succinate” and the “inhibition of kinase activity, any of the 198 kinases of the panel” value [15] was ≤ 30%. The “decrease of tumor volume at D21” value [16] was 60%, the “increase of ligand binding to CCK1R” value [17] was “more than 50%” and the IC50 [18] was 4.1 ± 2.7 µM. For the same compound, the IC50 [19] was 0.188 ± 0.05 µM, the IC50 [20] was > 30 µM and the IC50 [21] was 0.081 ± 0.012 µM. The “P‐gp transport” value [22] was “not affected”, the induction of apoptosis [23] was “no induction of apoptosis” and the IC50 [24] was 0.295 ± 0.052 µM. The IC50 [25] was > 30 µM, the IC50 ([3]; Homo sapiens, NCI-H460, read-out: apparent IC50 proliferation) was 0.068 ± 0.027 µM and the “what limited dose escalation” value [4] was “by solubility”. The “induction of emesis (retches and vomits)” value [4] was “didn't”, the “total ATP” value [26] was “remains unchanged” and the IC50 [27] was 0.052 ± 0.018 µM. For the same compound, the “increase of ligand binding to CCK2R” value [28] was “more than 50%”, the “sensitivity to cell death induction, OxPhos‐Eµ‐Myc vs glycolytic‐Eµ‐Myc cells” value [29] was “more sensitive” and the “increase of MLK2 activity” value [30] was “more than 30%”. The IC50 ([5]; Homo sapiens, NCI-H460, read-out: IC50 apoptosis induction) was 0.096 ± 0.028 µM, the “decrease of ligand binding to A2AR” value [31] was “more than 50%” and the IC50 [32] was 1.1 ± 0.1 µM. The IC50 [33] was 0.074 ± 0.038 µM, the IC50 [34] was 0.3 µM and the Kp ([35]; brain) was 0.25. For the same compound, the Kp ([35]; heart) was 4.2, the Kp ([35]; kidney) was 4.5 and the Kp ([35]; liver) was 5.9. For the same compound, the Kp ([35]; lung) was 2.3, the Kp ([35]; pancreas) was 4.5 and the “4E‐BP1, Raptor and ACC phosphorylation” value [36] was “unaffected”. For the same compound, the “inhibition of NADH oxidation and phosphorylation of ADP into ATP” value [37] was 80% and the cell death induction [38] was “no significant cell death”.

For `Cc1nc(-c2nc(-c3ccc(OC(F)(F)F)cc3)no2)nn1Cc1cccc(N2CCC(S(C)(=O)=O)CC2)c1` [IACS‐010759], the “tolerability in phase 1” value [39] is given as “well‐tolerated”.
